# From PubChem BioAssay
# Hits are enriched below; roughly 3% of the tested compounds scored in any of these assays.
# NRP1-CendR mod: modulators of CendR peptide binding to NRP-1, primary screen, biochemical, fluorescence polarization, uHTS; Neuropilin-1 (Homo sapiens), O14786; FAM-RPARPAR peptide binding to NRP-1; 360,000 tested, 0.85% active; AID 602438, 2012; inhibition, % at 25 µM;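 active = inhibition or corrected inhibition above about 18%, plus a signal ratio from 0.5 to 1.5, limit read from the data, passing the limit was not always enough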
# Target sequence (O14786 whole entry, looked up): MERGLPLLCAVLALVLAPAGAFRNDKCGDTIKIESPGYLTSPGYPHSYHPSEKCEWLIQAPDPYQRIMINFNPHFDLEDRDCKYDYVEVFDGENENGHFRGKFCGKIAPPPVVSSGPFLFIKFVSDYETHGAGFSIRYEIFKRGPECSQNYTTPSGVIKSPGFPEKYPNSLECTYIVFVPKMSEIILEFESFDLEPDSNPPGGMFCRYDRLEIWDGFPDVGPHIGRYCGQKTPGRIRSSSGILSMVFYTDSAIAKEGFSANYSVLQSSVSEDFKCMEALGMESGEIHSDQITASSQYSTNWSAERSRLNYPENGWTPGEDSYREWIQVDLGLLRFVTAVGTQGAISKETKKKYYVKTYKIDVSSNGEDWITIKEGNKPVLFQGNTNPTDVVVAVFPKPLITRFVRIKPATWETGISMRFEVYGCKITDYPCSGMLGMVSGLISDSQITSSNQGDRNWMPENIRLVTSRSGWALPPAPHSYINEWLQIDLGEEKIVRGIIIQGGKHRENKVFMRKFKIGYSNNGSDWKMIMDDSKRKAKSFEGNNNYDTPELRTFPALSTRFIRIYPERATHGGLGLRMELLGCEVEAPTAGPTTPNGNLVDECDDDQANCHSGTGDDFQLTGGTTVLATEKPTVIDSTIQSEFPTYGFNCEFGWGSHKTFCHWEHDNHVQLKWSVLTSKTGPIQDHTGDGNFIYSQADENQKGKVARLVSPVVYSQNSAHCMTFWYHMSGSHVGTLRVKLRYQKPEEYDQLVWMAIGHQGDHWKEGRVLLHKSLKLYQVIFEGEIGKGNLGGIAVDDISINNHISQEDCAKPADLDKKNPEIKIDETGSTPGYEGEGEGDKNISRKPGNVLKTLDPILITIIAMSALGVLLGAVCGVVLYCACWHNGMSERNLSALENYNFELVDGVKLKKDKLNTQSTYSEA
# HIF act: HIF pathway transcriptional activators, primary screen, cell-based, U2OS HRE-luciferase, luminescence; activation, % at 7.5 µM (by protocol); 300,000 tested, 0.32% active; U2OS HRE-luciferase reporter; normalized: DMSO 0%, desferrioxamine 100%;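 active = mean activation of at least 10% of the iron chelator positive control signal, with at least half of replicates also reaching 10%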
# CR mimetic SO: reduction of superoxide in aged yeast, primary screen, HTS; 330,000 tested, 0.18% active; S. cerevisiae aged cells, superoxide DHE fluorescence; active compounds read low; superoxide response (% of plate mean), % at 10 µM; AID 2690, 2010;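 active = superoxide response under a set limit, about three screen SD below normal, cut at about 65% in these data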;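 note: yeast aged for seven days with compound at 30 °C before DHE staining; 100% = average MFI of all compound-treated wells on the plate with controls excluded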
# V-ATPase pHluor: regulators of yeast V-ATPase proton pumping, primary screen, pHLuorin cytosolic pH fluorescence | S. cerevisiae | response, % at 10 µM | 350,000 tested, 0.37% active; in the data active = response mostly above about 7.3%, no sharp cut-off; inactive = mostly below about 5.4%; note: actives read high
# T cruzi repl: inhibitors of intracellular T. cruzi growth, primary screen, luminescence, NIH3T3 host cells; T. cruzi beta-gal in NIH3T3, 90 h; 300,000 tested, 1.4% active; inhibition, % (concentration not given with the values);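 active = mean inhibition across valid replicates above about 55%, limit read from the data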;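 note: signal also drops with host cell toxicity which is not excluded here; 0% = plate median of DMSO wells and 100% = zero luminescence signal; higher percent means less beta-gal luminescence so fewer parasites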
#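 compound dosing = single 50 nL compound addition per well in DMSO | material = NIH/3T3 host cells with β-galactosidase reporter T. cruzi | input = 5,000 host fibroblasts per well | timing = ≥90 h infection period, 3 h prior cell attachment | read-out basis = percent inhibition of parasite-derived β-gal signal | detection = GalScreen β-gal luminescence, detergent lysis, 60 min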
# AI-2 QS modul: Vibrio harveyi AI-2 quorum sensing modulators, primary screen, JMH597 strain, luminescence/OD600 ratio. AID 2094, 2009. 300,000 tested, 0.4% active. Vibrio harveyi JMH597 AI-2 luminescence/OD600 ratio, 9 h; active compounds read low; strain lacks LuxN and CqsS sensors; 0 = neutral-control median. activity change, % at 7.5 µM; in the data active = activity change below about -75%, passing the limit was not always enough;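 note: luminescence divided by OD600 gain over 9 h not by final OD600 alone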
# Numbers without * were called inactive; i = inactive; nt = no result shown.
SMILES,NRP1-CendR mod,HIF act,CR mimetic SO,V-ATPase pHluor,T cruzi repl,AI-2 QS modul
Cc1ccc2oc(C(=O)NCc3ccc4c(c3)OCO4)c(C)c2c1,6,-1,81,1,2,39
CCN(c1ccccc1)S(=O)(=O)c1ccc(Cl)c(NC(=O)CN2CCCCCC2)c1,0,-1,i,-2,60*,18
O=C(c1cccc(NS(=O)(=O)c2cccc(F)c2)c1)N1CCCC1,27*,1,nt,2,-2,10
OCCN(CCO)c1cc2c3ccccc3ccc2c2ccccc12,25*,nt,nt,1,nt,nt
COCCn1c(SCC(=O)NCc2ccccc2)nc2ccccc21,0,0,94,2,-3,25
O=C(NN=Cc1ccc2c(c1)OCO2)c1ccncc1,6,nt,nt,-3,nt,nt
CC(C)(C)c1ccc(C(=O)NC(=S)NNC(=O)c2cccs2)cc1,8,2,186,2,56*,3
CSc1nnc(-c2ccco2)c(-c2ccco2)n1,29*,0,90,-3,10,23
CC(=O)Nc1sc(C)c(C)c1C(=O)OCC(=O)N(CC(C)C)C1CCS(=O)(=O)C1 (centres undefined),28*,-1,96,0,-3,26
O=C1CC(=O)C(n2cncn2)C(c2c(F)cccc2Cl)C1 (centres undefined),-9,0,100,-5,-9,25
FC(F)(F)c1cccc(Nc2nc(N3CCCC3)nc(N3CCCC3)n2)c1,1,0,101,1,16,22
Cc1ccc2c(c1)C(c1ccncc1)=NNC(c1ccc(F)cc1)=N2,36*,-1,95,-3,21,16
CCN1C(=O)[C@@H]2[C@@H](c3ccc(-c4cc(C(C)=O)cs4)cc3)N3CCC[C@@]3(C(=O)OC)[C@@H]2C1=O,24*,nt,nt,-5,nt,nt
CCOC(=O)c1[nH]c(CSc2nnnn2-c2ccccc2C)c(C(=O)OCC)c1C,-35,nt,91,-6,nt,nt
O=C(C[C@H]1C/C=C\C[C@@H](Cc2ccc(F)cc2)C(=O)O[C@@H](c2ccccc2)CNC1=O)NCCO,8,nt,92,0,nt,nt
COc1ccc(N2CCN(c3cc(C)c4ccc(O)cc4n3)CC2)cc1,4,0,107,-2,4,2
Cc1ccc(S(=O)(=O)N(CC(=O)Nc2ccc(Cl)c([N+](=O)[O-])c2)C2CCCCC2)cc1,-5,-1,105,-5,59*,24
COC(=O)c1cc(C(=O)c2ccc(C(C)(C)C)cc2)c[nH]1,5,1,141,3,18,-85*
CCOc1ccc(N=C(NC#N)SC)cc1,-1,0,101,2,-4,1
CC(C)(C)NC(=O)C(c1ccncc1)N(Cc1ccc(F)cc1)C(=O)c1ccc(-c2ccccc2)[nH]1 (centres undefined),7,1,98,1,59*,9
CC1CCC(C(C)C)C(OC(=O)C[n+]2cc(-c3ccc(Cl)cc3)n3c2CCCCC3)C1 (centres undefined),3,0,89,4,56*,39
CC(=O)c1cccc(N2C(=O)C3C4CCC(C4=C(C)C)C3C2=O)c1 (centres undefined),10,0,97,2,2,12
O=C(CN(Cc1ccc(F)cc1)C(=O)CCC(=O)Nc1nccs1)NCC1CCCO1 (centres undefined),5,31*,94,-5,2,20
COc1ccc(-n2c(CNC(=O)c3cccs3)n[nH]c2=S)cc1,31*,0,102,1,-1,14
Cc1ccc(S(=O)(=O)c2c(C)cc(C)nc2Cl)c(C)c1,-7,0,102,1,59*,15
SMILES,NRP1-CendR mod,HIF act,CR mimetic SO,V-ATPase pHluor,T cruzi repl,AI-2 QS modul
CCOc1ccc(S(=O)(=O)N(CC(=O)N/N=C/c2ccc(-c3ccc([N+](=O)[O-])cc3)o2)c2ccccc2)cc1,-28,3,100,-3,22,1
O=C1C(=O)N(CCN2CCOCC2)C(c2ccc([N+](=O)[O-])cc2)/C1=C(/O)c1ccc2c(c1)OCO2 (centres undefined),4,1,97,-4,-5,20
O=C(Nc1ccc(S(=O)(=O)Nc2ccccn2)cc1)c1cccc(Br)c1,12,-1,112,3,19,-81*
COc1ccc2c(c1)Cc1sc(NC(=O)c3cccs3)nc1-2,-1,3,119,7,55*,9
CCc1ccc(NC(=S)NC2CC3CCC(C2)N3Cc2ccco2)cc1 (centres undefined),-8,0,103,-3,13,9
COc1ccc(OC)c(NC(=O)/C=C/c2ccccc2[N+](=O)[O-])c1,12,1,122,-1,14,33
Cc1cc(NC2CCCCC2)nc(NCc2ccccc2)n1,-4,0,95,0,58*,9
Cc1ccccc1C(=O)NC(=S)Nc1ccc(Oc2ccc(Cl)cc2)cc1,-12,0,93,2,20,7
COC1=C(c2ccccc2)C(=O)c2ccccc2C1=O,32*,0,127,0,-27,-5
CCCCNC(=O)Cn1cnc([N+](=O)[O-])n1,9,-1,116,20,43,22
O=C(Nc1ccc(Cl)cc1)c1cccnc1N1CCCCC1,0,0,86,2,12,nt
CCN(CC(=O)Nc1ccc(OC)c(OC)c1)CC(=O)Nc1ccccc1C(F)(F)F,-3,0,97,0,-6,-3
c1ccc2c(c1)CC/C2=N/Nc1nc2ccccc2[nH]1,-3,5,92,0,67*,8
NC(=O)C1CCN(C(=O)C2(NC(=O)Nc3cccc(F)c3)CCCCC2)CC1,-3,0,105,2,-14,13
Cc1c(CN2CCC(CO)(Cc3ccccc3)CC2)c2ccccc2n1C,1,-1,82,-1,57*,41
COc1cccc(CNC(=O)c2ccncc2)c1,8,-1,99,-1,-15,49
COc1ccc(Nc2nc(CC(C)=O)ns2)cc1,0,1,100,0,-3,6
